Assay [1] has as its target T1, 5-hydroxytryptamine receptor 3A (Cavia porcellus) (UniProt O70212).
T1 sequence (whole entry): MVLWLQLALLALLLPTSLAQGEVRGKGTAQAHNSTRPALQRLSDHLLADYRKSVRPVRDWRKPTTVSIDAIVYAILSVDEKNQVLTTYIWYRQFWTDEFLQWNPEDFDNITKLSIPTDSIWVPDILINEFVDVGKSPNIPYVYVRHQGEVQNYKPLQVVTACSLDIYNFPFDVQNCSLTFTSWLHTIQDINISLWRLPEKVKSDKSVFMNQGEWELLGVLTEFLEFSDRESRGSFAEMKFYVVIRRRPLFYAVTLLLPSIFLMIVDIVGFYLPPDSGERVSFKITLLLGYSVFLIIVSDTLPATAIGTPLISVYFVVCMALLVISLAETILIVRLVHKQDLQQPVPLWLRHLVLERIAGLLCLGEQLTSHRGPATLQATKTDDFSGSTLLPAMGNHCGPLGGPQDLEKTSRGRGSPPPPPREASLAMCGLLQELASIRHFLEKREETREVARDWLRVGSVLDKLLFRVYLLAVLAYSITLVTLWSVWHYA
Put plainly: Agonist activity at 5HT3 receptor in guinea pig thoracic aorta assessed as positive contractility potency at 100 uM. The format is functional, tissue-based. Summed up: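 Guinea pig aortic helicoidal strips in PSS at 35 °C, aerated, under 1 g resting force, washed every 20 min for 1 h. Compounds added cumulatively 0.1-100 µM (DMSO vehicle); isometric contraction recorded.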

In assay [2] the target is T2, 5-hydroxytryptamine receptor 3A (Cavia porcellus, UniProt O70212).
T2 sequence (O70212 whole entry): T1 sequence (whole entry)
Put plainly: Antagonist activity at 5HT3 receptor in spontaneously beating guinea pig right atrium assessed as inhibition of serotonin-induced maximum response by competitive binding assay. As to conditions: read-out: pA2 (converted). Also noted: species or system Cardiac atrium.

In assay [3] the target is T1, 5-hydroxytryptamine receptor 3A (Cavia porcellus). In words: Agonist activity at 5HT3 receptor in spontaneously beating guinea pig right atrium assessed as positive chronotropic potency at 100 uM. The format is functional, tissue-based. As to conditions: Cardiac atrium. Summed up: (§1)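 Guinea pig left and right atria were hung in a 15 mL bath of PSS (pH 7.4, 95% O2-5% CO2, 35 °C) with ketanserin 1 µM. The right atrium beat spontaneously; the left was paced at 1 Hz. Cumulative doses (0.1-100 µM; DMSO ≤0.3%) were added after 45-60 min stabilization. Rate or isometric force was recorded. EC50 came from Probit analysis, n≥4. Intrinsic activity was taken relative to 5-HT.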

Assay [4] shares this target. In words: Agonist activity at 5HT3 receptor in voltage-stimulated guinea pig left atrium assessed as positive inotropic potency at 100 uM. The format is functional, tissue-based. The following applies: Cardiac atrium. In a few lines:
as §1

Assay [5] concerns Rattus norvegicus. In words: Antagonist activity at 5HT3 receptor in urethane-anesthetized Sprague-Dawley rat assessed as effect on 1-phenylbiguanide-induced bradycardia at 36 ug/kg, iv administered 5 mins before 1-phenylbiguanide challenge measured after 5 to 30 mins post-treatment by von Bezold-Jarisch reflex test. The format is functional, organism-based.
The test system of assay [6] is Rattus norvegicus. In words: Agonist activity at 5HT3 receptor in iv dosed urethane-anesthetized Sprague-Dawley rat assessed as induction of bradycardia measured after 5 to 30 mins post-treatment by von Bezold-Jarisch reflex test. The format is functional.
Assay [7] has as its target T3, 5-hydroxytryptamine receptor 3A (Rattus norvegicus, UniProt P35563).
T3 sequence (P35563 whole entry): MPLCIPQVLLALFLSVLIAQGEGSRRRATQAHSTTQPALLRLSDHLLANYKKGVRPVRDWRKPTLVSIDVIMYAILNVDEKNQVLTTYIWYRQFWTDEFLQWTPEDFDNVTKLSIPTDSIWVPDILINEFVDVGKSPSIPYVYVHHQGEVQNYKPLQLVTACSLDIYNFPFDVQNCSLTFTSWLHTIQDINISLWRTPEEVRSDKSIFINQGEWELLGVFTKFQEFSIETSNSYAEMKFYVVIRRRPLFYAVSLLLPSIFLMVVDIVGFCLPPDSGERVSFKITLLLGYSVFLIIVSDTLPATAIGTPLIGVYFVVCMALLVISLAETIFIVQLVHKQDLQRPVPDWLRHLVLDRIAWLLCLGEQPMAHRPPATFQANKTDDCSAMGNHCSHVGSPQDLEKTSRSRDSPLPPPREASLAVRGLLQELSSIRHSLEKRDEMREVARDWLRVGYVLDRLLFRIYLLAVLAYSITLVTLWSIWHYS
Put plainly: Displacement of [3H]LY278584 from 5HT3 receptor in rat cortical homogenate. A general note: Displacement assays read how much labelled ligand stays bound in the presence of the test substance.

Assay [8] has as its target T2, 5-hydroxytryptamine receptor 3A. Put plainly: Antagonist activity at 5HT3 receptor in spontaneously beating guinea pig right atrium assessed as inhibition of serotonin-induced maximum response by noncompetitive binding assay. The class given is tissue-based, Cardiac atrium. Summed up: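 Spontaneously beating guinea pig right atrium; 5-HT concentration-response curves (0.001-1.0 µM) before and after 30 min antagonist exposure at three concentrations. IC50 is inhibition of 50% of maximal 5-HT response, Probit analysis, n = 4-6.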

Assay [9] deals with Rattus norvegicus. In words: Antagonist activity at 5HT3 receptor in urethane-anesthetized Sprague-Dawley rat assessed as prevention of 1-phenylbiguanide-induced bradycardia at 1 ug/kg, iv administered 5 mins before 1-phenylbiguanide challenge measured after 5 mins post-treatment by von Bezold-Jarisch reflex test. The format is functional. Also noted: scale not given: the % may be the effect or the level left.

Assay [10] concerns the target T1, 5-hydroxytryptamine receptor 3A (Cavia porcellus). Put plainly: Agonist activity at 5HT3 receptor in voltage-stimulated guinea pig left atrium assessed as positive inotropic potency. The class given is functional, tissue-based. As to conditions: Cardiac atrium. Summed up: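 Isolated guinea pig atria in PSS (Tyrode) with ketanserin 1 µM, 95% O2-5% CO2, pH 7.4, 35 °C. Right atrium beating spontaneously (rate); left atrium paced 1 Hz, 0.6-0.8 ms pulses near 50% threshold (force). Isometric recording after 45-60 min stabilization.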

The target is the same in assay [11]. Put plainly: Intrinsic activity at 5HT3 receptor in voltage-stimulated guinea pig left atrium assessed as positive inotropic potency relative to serotonin. The class given is tissue-based. The following applies: Cardiac atrium. In a few lines:
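Electrically paced guinea pig left atrium (1 Hz) in PSS containing ketanserin 1 µM, pH 7.4, 35 °C. Contractile force recorded isometrically while cumulative concentrations of 0.1-100 µM were added (DMSO ≤0.3%). Intrinsic activity is expressed as the maximal response relative to that of 5-HT.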

Assay [12] has as its system Rattus norvegicus. Put plainly: Agonist activity at 5HT3 receptor in urethane-anesthetized Sprague-Dawley rat assessed as decrease in heart rate at 40 ug/kg, iv up to 30 seconds post-treatment by von Bezold-Jarisch reflex test. The format is functional. The arrangement: scale not given: the % may be the effect or the level left.

The source made the active and inactive calls.

Regarding `CN1[C@@H]2CC[C@H]1C[C@@H](OC(=O)c1c[nH]c3ccccc13)C2` [TROPISETRON], the pD2 result in [1], in [3] and in assay [4] was “inactive” throughout. Besides, the Kb in assay [2] was 0.0302 µM.
As a reminder, the ED50 is the dose that gives a 50% effect, or the effect in half of the subjects. In general, Ki refers to a measure of affinity in units of concentration, obtained from inhibition or displacement. What is called IC50 is the concentration at which inhibition is half-maximal. Take `O=C(O)CN1CCN(c2nc3cc(F)ccc3n3cccc23)CC1`: the pD2 result in assay [1], in [3] and in [4] was “inactive” in each case. In the assay with Rattus norvegicus [5], the result was inactive. Moreover, the ED50 with Rattus norvegicus [6] was determined as 0.036 mg/kg. Moreover, in [7], the Ki worked out at 0.0117 µM. Further, in [8], the IC50 is 1.91 µM.
As to `COc1cc(N)c(Cl)cc1C(=O)NC1CN2CCC1CC2` (stereo not given) [ZACOPRIDE], the Activity in the assay with Rattus norvegicus [9] was 100%.
`N=C(N)NC(=N)Nc1ccccc1` [PHENYL BIGUANIDE]: in assay [10], the pD2 was determined as 4.31. Further, in [11], the Intrinsic activity was found to be 1. Besides, the Activity with Rattus norvegicus [12] was found to be 64%.

(Values after ChEMBL document CHEMBL1136924 (J Med Chem, 2009).)
